Measured values gathered from unrelated publications.
Compare with care: the assays were run in different laboratories.
Effect on: thermal stability
Technique: DSF
DCLK1: Serine/threonine-protein kinase DCLK1 (DCLK1, Homo sapiens, UniProt O15075)
GAK: Cyclin-G-associated kinase (GAK, Homo sapiens, UniProt O14976)
SIRT2: NAD-dependent protein deacetylase sirtuin-2 (SIRT2, Homo sapiens, UniProt Q8IXJ6)
lecA: PA-I galactophilic lectin (lecA, Pseudomonas aeruginosa, UniProt Q05097)

| Structure (SMILES) | target | setting | ΔTm [°C] |
| --- | --- | --- | --- |
| Cn1c2c(Cl)c(Cl)ccc2c2cn[nH]c(=O)c21 | DCLK1 | 10 µM | -0.2 |
| Fc1cc(Nc2ccnc3ccc(C(F)(F)F)cc23)cc(F)c1F | GAK | 10 µM | 3.7 |
| Cc1cc(C)nc(SCC(=O)Nc2ncc(Cc3cccc(OCc4cn(Cc5ccccc5C)nn4)c3)s2)n1 | SIRT2 | 25 µM | 4.26 |
| CCN1CCC2(CC1)NC(=O)c1c(c3ccc(Cl)c(Cl)c3n1C)C2C#N (racemic) | DCLK1 | 10 µM | 0.1 |
| COc1ccccc1Nc1ccnc2ccc(C(F)(F)F)cc12 | GAK | 10 µM | 3 |
| CCCCCCCC(=O)Nc1ncc(Cc2cccc(OCc3cn(CCOC)nn3)c2)s1 | SIRT2 | 25 µM | 4.28 |
| CCC1(CC)NC(=O)c2c(c3ccc(Cl)c(Cl)c3n2C)C1C#N (centres unmarked) | DCLK1 | 10 µM | 0 |
| CC(C)(C)c1ccc(O)c(O)c1 | lecA | 4 mM | -15.4 |
| Cc1cc(C)nc(SCC(=O)Nc2ncc(Cc3cccc(OCc4cn(Cc5ccc(OCCN6CCOCC6)cc5)nn4)c3)s2)n1 | SIRT2 | 25 µM | 6.63 |
| N#Cc1cccc(O)c1O | lecA | 4 mM | 1.8 |
| FC(F)(F)c1ccc2nccc(Nc3ccc(Cl)cc3)c2c1 | GAK | 10 µM | 4.3 |
